Experimental data taken from ChEMBL document CHEMBL1800016, “Novel thiazolidinedione derivatives with anti-obesity effects: dual action as PTP1B inhibitors and PPAR-γ activators” (Bioorg Med Chem Lett, 2010).
The source made the active and inactive calls. No cut-off for these calls is given here.

How the values were obtained:
[1] = target: T1, Tyrosine-protein phosphatase 1 (Saccharomyces cerevisiae S288c, UniProt P25044); test: Inhibition of yeast PTP1 expressed in Escherichia coli assessed as p-nitrophenol release from pNPP substrate preincubated for 10 mins
T1 sequence (P25044 whole entry): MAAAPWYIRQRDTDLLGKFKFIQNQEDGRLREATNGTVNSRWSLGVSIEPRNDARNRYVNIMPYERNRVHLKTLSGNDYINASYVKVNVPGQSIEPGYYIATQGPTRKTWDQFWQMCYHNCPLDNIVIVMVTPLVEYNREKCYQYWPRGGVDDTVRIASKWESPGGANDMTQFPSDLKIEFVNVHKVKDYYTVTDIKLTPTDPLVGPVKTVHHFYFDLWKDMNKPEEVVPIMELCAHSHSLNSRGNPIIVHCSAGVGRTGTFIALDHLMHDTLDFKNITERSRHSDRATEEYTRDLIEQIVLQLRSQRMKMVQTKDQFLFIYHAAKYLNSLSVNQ
How it was run: (§1)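 IC50 values against the PTP panel, with enzymes prepared as described in the supplementary material. Values are means ± SD of two or more experiments.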

Mus musculus [2] = test: Antiobesity activity in high fat diet-fed diabetic C57BL/6J Jms Slc mouse model assessed as decrease in retroperitoneal fat at 2.6 mg/day administered with food for 4 weeks; type: functional
How it was run: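 DIO male C57BL/6J Jms Slc mice were fed a 45%-fat HFD for 8 wk, then HFD with 0.1% w/w compound in feed (about 2.6 mg/day/mouse) for 4 wk. A 10%-fat LFD lean group ran throughout. Measures were weight gain, feed efficiency (weight gain/kcal ×100), and epididymal and retroperitoneal fat pad weights. n = 8/group; mean ± SEM; one-way ANOVA.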

Mus musculus [3] = test: Toxicity in high fat diet-fed diabetic C57BL/6J Jms Slc mouse model assessed as change in weight of liver at 2.6 mg/day administered with food for 4 weeks; type: organism-based; conditions: in vivo, po, 672 h
How it was run: (§2)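 At the end of the 4 wk in-feed dosing (about 2.6 mg/day/mouse in HFD), liver, kidney and lung weights were compared across the lean LFD, HFD control and treated groups.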

Mus musculus [4] = test: Toxicity in high fat diet-fed diabetic C57BL/6J Jms Slc mouse model assessed as change in weight of kidney at 2.6 mg/day administered with food for 4 weeks; type: organism-based; conditions: in vivo, po, 672 h; how it was run: as §2
Mus musculus [5] = test: Antiobesity activity in high fat diet-fed diabetic C57BL/6J Jms Slc mouse model assessed as decrease in total cholesterol level in serum at 2.6 mg/day administered with food for 4 weeks; type: functional
How it was run: (§3)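 DIO mice were fed HFD for 8 wk, then HFD containing 0.1% w/w compound (about 2.6 mg/day/mouse) for 4 wk. At the end of feeding, mice were deprived of food overnight. Serum total cholesterol, triglyceride and NEFA were then measured. Values are mean ± SEM.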

Mus musculus [6] = test: Antiobesity activity in high fat diet-fed diabetic C57BL/6J Jms Slc mouse model assessed as decrease in serum triglyceride level at 2.6 mg/day administered with food for 4 weeks; type: functional; how it was run: as §3
Mus musculus [7] = test: Antiobesity activity in high fat diet-fed diabetic C57BL/6J Jms Slc mouse model assessed as decrease in non-esterified free fatty acid level in serum at 2.6 mg/day administered with food for 4 weeks; type: functional; how it was run: as §3
Mus musculus [8] = test: Antidiabetic activity in high fat diet-fed diabetic C57BL/6J Jms Slc mouse model assessed as normalization of blood glucose level at 2.6 mg/day administered with food for 4 weeks measured 60 mins after last dose by glucose tolerance test; type: functional, organism-based
How it was run: (§4)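 Mice were male C57BL/6J Jms Slc, 5 wk old after 1 wk acclimatization. They were fed a 45%-fat HFD for 8 wk, then HFD with compound mixed in (1.0 g/kg diet, about 2.6 mg/day/mouse, 78 mg/day/kg) for 4 wk. Each mouse was fasted 6 h from the start of the light cycle and fasting glucose was measured. Glucose 1.0 g/kg was then given i.p., with readings at 60 and 90 min.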

[9] = target: T2, Tyrosine-protein phosphatase non-receptor type 1 (Homo sapiens) (UniProt P18031); test: Mixed type inhibition of PTP1B expressed in Escherichia coli
T2 sequence (whole entry): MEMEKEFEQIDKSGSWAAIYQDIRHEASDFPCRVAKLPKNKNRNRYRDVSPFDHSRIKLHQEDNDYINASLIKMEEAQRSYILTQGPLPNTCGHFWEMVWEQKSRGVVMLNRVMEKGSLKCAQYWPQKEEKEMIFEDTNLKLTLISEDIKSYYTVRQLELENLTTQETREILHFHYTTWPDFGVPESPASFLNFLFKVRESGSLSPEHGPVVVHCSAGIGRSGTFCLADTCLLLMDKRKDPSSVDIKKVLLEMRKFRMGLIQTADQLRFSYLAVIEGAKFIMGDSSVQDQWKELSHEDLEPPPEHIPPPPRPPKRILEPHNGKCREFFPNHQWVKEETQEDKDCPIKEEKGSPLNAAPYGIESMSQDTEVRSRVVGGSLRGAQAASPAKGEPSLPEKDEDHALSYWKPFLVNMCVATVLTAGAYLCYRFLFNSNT

Mus musculus [10] = test: Antidiabetic activity in high fat diet-fed diabetic C57BL/6J Jms Slc mouse model assessed as normalization of fasting blood glucose level at 2.6 mg/day administered with food for 4 weeks measured 60 mins after last dose by glucose tolerance test in presence of glucose; type: functional, organism-based; how it was run: as §4
Mus musculus [11] = test: Antidiabetic activity in high fat diet-fed diabetic C57BL/6J Jms Slc mouse model assessed as normalization of fasting blood glucose level at 2.6 mg/day administered with food for 4 weeks measured 90 mins after last dose by glucose tolerance test in presence of glucose; type: functional, organism-based; how it was run: as §4
Mus musculus [12] = test: Antidiabetic activity in high fat diet-fed diabetic C57BL/6J Jms Slc mouse model assessed as normalization of fasting blood glucose level measured after 6 hrs of fasting at 2.6 mg/day administered with food for 4 weeks measured 90 mins after last dose by glucose tolerance test; type: functional, organism-based; how it was run: as §4
[13] = Selectivity ratio of IC50 for TC-PTP to IC50 for PTP1B
[14] = Selectivity ratio of IC50 for membrane proximal catalytic domain of LAR-D1 to IC50 for PTP1B
[15] = target: Tyrosine-protein phosphatase non-receptor type 6 (Homo sapiens, UniProt P29350); test: Inhibition of catalytic domain of SHP-1 expressed in Escherichia coli assessed as p-nitrophenol release from pNPP substrate preincubated for 10 mins; how it was run: as §1
Sequence of Tyrosine-protein phosphatase non-receptor type 6 (P29350 whole entry, the tested form may be a part): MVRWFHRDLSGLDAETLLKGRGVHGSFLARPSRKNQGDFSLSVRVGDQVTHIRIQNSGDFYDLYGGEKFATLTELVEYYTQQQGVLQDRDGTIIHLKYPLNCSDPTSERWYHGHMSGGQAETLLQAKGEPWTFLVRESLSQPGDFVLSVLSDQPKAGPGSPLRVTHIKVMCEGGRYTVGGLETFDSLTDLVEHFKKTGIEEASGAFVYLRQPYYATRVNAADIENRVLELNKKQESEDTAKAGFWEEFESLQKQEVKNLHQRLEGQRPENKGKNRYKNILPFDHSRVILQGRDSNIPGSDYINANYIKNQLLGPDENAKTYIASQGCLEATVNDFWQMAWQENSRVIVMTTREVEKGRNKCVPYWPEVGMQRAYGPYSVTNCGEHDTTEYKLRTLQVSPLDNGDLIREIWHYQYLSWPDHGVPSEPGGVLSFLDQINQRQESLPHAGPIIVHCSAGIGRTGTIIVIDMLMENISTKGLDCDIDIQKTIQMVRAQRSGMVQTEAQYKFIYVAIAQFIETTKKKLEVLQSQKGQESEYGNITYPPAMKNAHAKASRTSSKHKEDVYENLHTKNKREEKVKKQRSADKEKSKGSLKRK

[16] = Inhibition of YOP assessed as p-nitrophenol release from pNPP substrate preincubated for 10 mins; how it was run: as §1

## Cc1ccc(S(=O)(=O)Oc2cc(OCc3ccc(C(F)(F)F)cc3)c(/C=C3\SC(=O)NC3=O)cc2Br)cc1
[1]
  IC50: 12 µM
Mus musculus [2]
  Activity: 0.43 g
Mus musculus [3]
  Activity: Non-toxic
Mus musculus [4]
  Activity: Non-toxic
Mus musculus [5]
  Activity: 124 mg/dL
Mus musculus [6]
  Activity: 76 mg/dL
Mus musculus [7]
  Activity: 0.2 mM
Mus musculus [8]
  Activity: Active
[9]
  inhibition: Active
Mus musculus [10]
  Activity: inactive
Mus musculus [11]
  Activity: inactive
Mus musculus [12]
  Activity: inactive
[13]
  Ratio IC50: > 10
[14]
  Ratio IC50: > 10
[15]
  IC50: 3 µM
[16]
  IC50: 3.9 µM
